Values after ≈ are worked out from the molar mass of the structure shown.
Experiments:
Assay type in all cases: functional
[1] = tested on: Streptococcus pneumoniae; test: Antibacterial activity against penicillin-intermediate Streptococcus pneumoniae after overnight incubation by agar dilution method
Procedure, shortened: (§1)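 Agar dilution on Mueller-Hinton agar supplemented with 5% sheep blood, inoculum 10^4 CFU/spot, read after overnight incubation at 35°C in ambient air. Clinical isolates with defined genotypes; S. pneumoniae ATCC 49619 quality control strain included in each run. MIC50/MIC90 are MICs inhibiting 50% and 90% of isolates.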

[2] = tested on: Streptococcus pneumoniae; test: Antibacterial activity against penicillin-susceptible Streptococcus pneumoniae after overnight incubation by agar dilution method
Procedure, shortened: (§2)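 Agar dilution on Mueller-Hinton agar supplemented with 5% sheep blood. Inoculum 10^4 CFU/spot, incubated overnight at 35°C in ambient air. Test strains were clinical pneumococcal isolates. S. pneumoniae ATCC 49619 was included as the quality control strain in each run. MIC range, MIC50 and MIC90 were reported for each susceptibility category.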

[3] = tested on: Streptococcus pyogenes; test: Antibacterial activity against macrolide-resistant Streptococcus pyogenes harboring erm(A) gene after overnight incubation by agar dilution method
Procedure, shortened: (§3)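 Agar dilution MICs on Mueller-Hinton agar with 5% sheep blood. Inoculum 10^4 CFU/spot, incubated overnight at 35°C in ambient air. Clinical S. pneumoniae or group A streptococcal isolates; resistance genotypes (erm(B), erm(A), mef(A)/mef(E)) were assigned by PCR. S. pneumoniae ATCC 49619 served as QC strain in each run. Range, MIC50 and MIC90 reported per phenotype group.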

[4] = tested on: Streptococcus pyogenes; test: Antibacterial activity against Streptococcus pyogenes harboring mef(A) gene after overnight incubation by agar dilution method
Procedure, shortened: (§4)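 Clinical isolates collected 1998–2008, with macrolide-resistance genes confirmed by PCR. MICs by agar dilution on Mueller-Hinton agar with 5% sheep blood. Inoculum 10^4 CFU/spot, incubated overnight at 35°C in ambient air. S. pneumoniae ATCC 49619 was the quality-control strain in every run.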

[5] = tested on: Streptococcus pneumoniae; test: Antibacterial activity against macrolide-susceptible Streptococcus pneumoniae after overnight incubation by agar dilution method; procedure, shortened: as §3
[6] = tested on: Streptococcus pneumoniae; test: Antibacterial activity against quinolone-susceptible Streptococcus pneumoniae after overnight incubation by agar dilution method; procedure, shortened: as §2
[7] = tested on: Streptococcus pneumoniae; test: Antibacterial activity against quinolone-resistant Streptococcus pneumoniae after overnight incubation by agar dilution method; procedure, shortened: as §2
[8] = tested on: Streptococcus pneumoniae; test: Antibacterial activity against Streptococcus pneumoniae harboring mef(A) gene after overnight incubation by agar dilution method; procedure, shortened: as §4
[9] = tested on: Streptococcus pneumoniae; test: Antibacterial activity against macrolide-resistant Streptococcus pneumoniae harboring mef(A) gene after overnight incubation by agar dilution method; procedure, shortened: as §3
[10] = tested on: Streptococcus pyogenes; test: Antibacterial activity against Streptococcus pyogenes harboring mutation in L4 ribosomal protein after overnight incubation by agar dilution method; procedure, shortened: as §4
[11] = tested on: Streptococcus pyogenes; test: Antibacterial activity against macrolide-susceptible Streptococcus pyogenes after overnight incubation by agar dilution method; procedure, shortened: as §1
[12] = tested on: Streptococcus pneumoniae; test: Antibacterial activity against Streptococcus pneumoniae harboring erm(A) gene after overnight incubation by agar dilution method; procedure, shortened: as §4
[13] = tested on: Streptococcus pyogenes; test: Antibacterial activity against Streptococcus pyogenes harboring erm(B) gene after overnight incubation by agar dilution method; procedure, shortened: as §4
[14] = tested on: Streptococcus pyogenes; test: Antibacterial activity against macrolide-resistant Streptococcus pyogenes harboring erm(B) gene after overnight incubation by agar dilution method; procedure, shortened: as §3
[15] = tested on: Streptococcus pneumoniae; test: Antibacterial activity against Streptococcus pneumoniae harboring mutation in 23S rRNA after overnight incubation by agar dilution method; procedure, shortened: as §4
[16] = tested on: Streptococcus pyogenes; test: Antibacterial activity against Streptococcus pyogenes harboring erm(A) gene after overnight incubation by agar dilution method; procedure, shortened: as §4
[17] = tested on: Streptococcus pyogenes; test: Antibacterial activity against macrolide-resistant Streptococcus pyogenes harboring mef(A) gene after overnight incubation by agar dilution method; procedure, shortened: as §3
[18] = tested on: Streptococcus pneumoniae; test: Antibacterial activity against macrolide-resistant Streptococcus pneumoniae harboring erm(B) gene after overnight incubation by agar dilution method; procedure, shortened: as §3
[19] = tested on: Streptococcus pneumoniae; test: Antibacterial activity against Streptococcus pneumoniae harboring erm(B) and mef(A) gene after overnight incubation by agar dilution method; procedure, shortened: as §4
[20] = tested on: Streptococcus pneumoniae; test: Antibacterial activity against macrolide-resistant Streptococcus pneumoniae harboring erm(B) and mef(A) gene after overnight incubation by agar dilution method; procedure, shortened: as §3
[21] = tested on: Streptococcus pneumoniae; test: Antibacterial activity against Streptococcus pneumoniae harboring erm(B) gene after overnight incubation by agar dilution method; procedure, shortened: as §4
[22] = tested on: Streptococcus pneumoniae; test: Antibacterial activity against Streptococcus pneumoniae harboring mutation in L4 ribosomal protein after overnight incubation by agar dilution method; procedure, shortened: as §4
[23] = tested on: Streptococcus pneumoniae; test: Antibacterial activity against penicillin-resistant Streptococcus pneumoniae after overnight incubation by agar dilution method; procedure, shortened: as §2
[24] = tested on: Streptococcus pneumoniae; test: Antibacterial activity against macrolide-resistant Streptococcus pneumoniae harboring mutation in L4 ribosomal protein after overnight incubation by agar dilution method; procedure, shortened: as §3

CC[C@H]1OC(=O)[C@H](C)[C@@H](O[C@H]2C[C@@](C)(OC)[C@@H](O)[C@H](C)O2)[C@H](C)[C@@H](O[C@@H]2O[C@H](C)C[C@H](N(C)C)[C@H]2O)[C@](C)(O)C[C@@H](C)C(=O)[C@H](C)[C@@H](O)[C@]1(C)O [ERYTHROMYCIN]
MIC50 [1]: > 64 µg/mL
MIC90 [1]: > 64 µg/mL
MIC50 [2]: 4 µg/mL (≈ 5.45 µM)
MIC90 [2]: > 64 µg/mL
MIC50 [3]: 4 µg/mL (≈ 5.45 µM)
MIC90 [3]: > 64 µg/mL
MIC50 [4]: 16 µg/mL (≈ 21.8 µM)
MIC90 [4]: 32 µg/mL (≈ 43.6 µM)
MIC50 [5]: 0.06 µg/mL (≈ 0.0818 µM)
MIC90 [5]: 0.125 µg/mL (≈ 0.17 µM)
MIC50 [6]: > 64 µg/mL
MIC90 [6]: > 64 µg/mL
MIC50 [7]: 0.06 µg/mL (≈ 0.0818 µM)
MIC50 [8]: 4 µg/mL (≈ 5.45 µM)
MIC90 [8]: 32 µg/mL (≈ 43.6 µM)
MIC50 [9]: 4 µg/mL (≈ 5.45 µM)
MIC90 [9]: 32 µg/mL (≈ 43.6 µM)
MIC [10]: 2 µg/mL (≈ 2.73 µM)
MIC50 [11]: 0.06 µg/mL (≈ 0.0818 µM)
MIC90 [11]: 0.125 µg/mL (≈ 0.17 µM)
MIC [12]: 2 µg/mL (≈ 2.73 µM)
MIC50 [13]: > 64 µg/mL
MIC90 [13]: > 64 µg/mL
MIC50 [14]: > 64 µg/mL
MIC90 [14]: > 64 µg/mL
MIC [15]: 8 µg/mL (≈ 10.9 µM)
MIC50 [16]: 4 µg/mL (≈ 5.45 µM)
MIC90 [16]: > 64 µg/mL
MIC50 [17]: 16 µg/mL (≈ 21.8 µM)
MIC90 [17]: 32 µg/mL (≈ 43.6 µM)

C[C@H]1COc2c(N3CCN(C)CC3)c(F)cc3c(=O)c(C(=O)O)cn1c23.C[C@H]1COc2c(N3CCN(C)CC3)c(F)cc3c(=O)c(C(=O)O)cn1c23.O [LEVOFLOXACIN]
MIC50 [1]: 1 µg/mL
MIC90 [1]: 2 µg/mL
MIC50 [2]: 1 µg/mL
MIC90 [2]: 16 µg/mL
MIC50 [3]: 0.5 µg/mL
MIC90 [3]: 1 µg/mL
MIC50 [18]: 1 µg/mL
MIC90 [18]: 2 µg/mL
MIC50 [4]: 0.5 µg/mL
MIC90 [4]: 1 µg/mL
MIC50 [19]: 1 µg/mL
MIC90 [19]: 16 µg/mL
MIC50 [20]: 1 µg/mL
MIC90 [20]: 16 µg/mL
MIC50 [5]: 1 µg/mL
MIC90 [5]: 16 µg/mL
MIC50 [6]: 1 µg/mL
MIC90 [6]: 2 µg/mL
MIC50 [21]: 1 µg/mL
MIC90 [21]: 2 µg/mL
MIC50 [7]: 16 µg/mL
MIC90 [7]: 16 µg/mL
MIC50 [8]: 1 µg/mL
MIC90 [8]: 2 µg/mL
MIC50 [9]: 1 µg/mL
MIC90 [9]: 2 µg/mL
MIC [10]: 0.5 µg/mL
MIC50 [11]: 0.5 µg/mL
MIC90 [11]: 0.5 µg/mL
MIC50 [13]: 0.5 µg/mL
MIC90 [13]: 1 µg/mL
MIC50 [14]: 0.5 µg/mL
MIC90 [14]: 1 µg/mL
MIC [15]: 0.06 µg/mL
MIC50 [22]: 1 µg/mL
MIC90 [22]: 2 µg/mL
MIC50 [16]: 0.5 µg/mL
MIC90 [16]: 1 µg/mL
MIC50 [23]: 1 µg/mL
MIC90 [23]: 2 µg/mL
MIC50 [24]: 1 µg/mL
MIC90 [24]: 2 µg/mL
MIC50 [17]: 0.5 µg/mL
MIC90 [17]: 1 µg/mL

Source: ChEMBL document CHEMBL1240350, “In vitro activity of CEM-101 against Streptococcus pneumoniae and Streptococcus pyogenes with defined macrolide resistance mechanisms” (Antimicrob Agents Chemother, 2010)
